Experimental findings from ChEMBL document CHEMBL1140473, “Novel potent macrocyclic inhibitors of the hepatitis C virus NS3 protease: use of cyclopentane and cyclopentene P2-motifs” (Bioorg Med Chem, 2007) are described below.

Test [1] relates to Hepatitis C virus. Nature of the test: Antiviral activity against HCV 1b replicon in Huh7 cells after 48 hrs. It counts as functional, organism-based, Hepacivirus hominis. Conditions: genotype 1b, Huh-7, 48 h. The method in brief:
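Huh-7 cells carrying a subgenomic genotype 1b replicon with firefly luciferase, kept under 0.5 mg/ml G418. Cells seeded at 1500 per well, dosed after 24 h with fivefold serial dilutions (DMSO ≤1% final), incubated 48 h, then lysed for luciferase read-out. EC50 is the concentration lowering luciferase signal 50% versus untreated control.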
A general note: Replicon systems follow genome replication, usually without infectious particles.

A short description of test [2]: Inhibition of HCV 1a recombinant full length NS3/4A protease. On the set-up: species or system Hepatitis C virus subtype 1a. The method in brief:
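Preincubated 30 min at room temperature, then started with 2 μM FRET substrate RET S1. Fluorescence (ex 355/em 500 nm) followed 20 min. IC50 by non-linear fit; Ki = IC50/(1+S/Km), assuming competitive inhibition.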

Test [3] can be described thus: Inhibition of human chymotrypsin.
Test [4] concerns the target Cathepsin B (Homo sapiens, UniProt P07858). Nature of the test: Inhibition of human cathepsin B.
The nature of test [5]: Inhibition of human elastase.

SMILES strings stand for the structures.

As to `COc1ccc2c(O[C@H]3CC4C(=O)N(NC(=O)OC(C)(C)C)CCCCCCC=C[C@@H]5C[C@@]5(C(=O)O)NC(=O)[C@@H]4C3)cc(-c3ccccc3)nc2c1` (stereo partly specified), the EC50 – broadly, the midpoint of the concentration-response curve – in test [1] is over 10000 nM. For the same molecule, the Ki (as a rule, a dissociation constant, usually derived from enzyme kinetics or from competition with a known ligand) in test [2] was over 10000 nM.

`COc1ccc2c(O[C@@H]3C[C@H]4C(=O)N[C@]5(C(=O)O)C[C@H]5/C=C\CCCCCN(N)C(=O)[C@@H]4C3)cc(-c3ccccc3)nc2c1` came in with an EC50 in test [1] of over 10000 nM. Besides, in test [2], the Ki amounted to 120 nM.

The molecule `COc1ccc2c(O[C@@H]3C[C@H]4C(=O)N[C@]5(C(=O)O)C[C@H]5C=CCCCCN(C)C(=O)[C@@H]4C3)cc(-c3ccccc3)nc2c1` had an EC50 in test [1] of 2200 nM. Further, the inhibition constant (Ki) in test [2] was found to be 44 nM.

The molecule `COc1ccc2c(O[C@H]3C=C4C(=O)N(N)CCCCC/C=C\[C@@H]5C[C@@]5(C(=O)O)NC(=O)[C@@H]4C3)cc(-c3ccccc3)nc2c1` showed a half-maximal effective concentration (EC50) in test [1] of 4500 nM. The Ki in test [2] was determined as 110 nM.

Regarding `COc1ccc2c(O[C@@H]3C[C@H]4C(=O)N[C@]5(C(=O)O)C[C@H]5/C=C\CCCCCN(NC(=O)OC(C)(C)C)C(=O)[C@@H]4C3)cc(-c3ccccc3)nc2c1`, in test [1], the EC50 is over 10000 nM. Further, the inhibitory constant (Ki) in test [2] is 710 nM.

Consider `COc1ccc2c(O[C@@H]3C[C@H]4C(=O)N[C@]5(C(=O)O)C[C@H]5/C=C\CCCN(NC(=O)OC(C)(C)C)C(=O)[C@@H]4C3)cc(-c3ccccc3)nc2c1`, for which the concentration for a half-maximal effect (EC50) in test [1] is over 10000 nM. The Ki in test [2] turned out to be 130 nM.

Molecule `COc1ccc2c(O[C@H]3C[C@H]4C(=O)NCCCCC=C[C@@H]5C[C@@]5(C(=O)O)NC(=O)[C@@H]4C3)cc(-c3ccccc3)nc2c1` came in with an EC50 in test [1] of over 10000 nM. Also, the Ki in test [2] worked out at 260 nM.

In the case of `COc1ccc2c(O[C@@H]3C[C@H]4C(=O)N[C@]5(C(=O)O)C[C@H]5C=CCCCCN(NC(=O)OC(C)(C)C)C(=O)[C@@H]4C3)cc(-c3ccccc3)nc2c1`, in test [1], the EC50 is over 10000 nM. Further, in test [2], the Ki was found to be 31 nM.

In turn, `COc1ccc2c(O[C@@H]3C[C@H]4C(=O)N[C@]5(C(=O)NS(=O)(=O)C6CC6)C[C@H]5C=CCCCCN(NC(=O)OC(C)(C)C)C(=O)[C@@H]4C3)cc(-c3ccccc3)nc2c1` displayed a concentration giving a half-maximal response (EC50) in test [1] of 530 nM. In test [2], the Ki worked out at 0.07 nM.

`COc1ccc2c(O[C@H]3C[C@H]4C(=O)NCCCCC=C[C@@H]5C[C@@]5(C(=O)NS(=O)(=O)C5CC5)NC(=O)[C@@H]4C3)cc(-c3ccccc3)nc2c1` displayed a concentration for a half-maximal effect (EC50) in test [1] of 4400 nM. Moreover, the Ki in test [2] was 2.2 nM.

Consider `COc1ccc2c(O[C@@H]3C[C@H]4C(=O)N[C@]5(C(=O)NS(=O)(=O)C6CC6)C[C@H]5C=CCCCCN(C)C(=O)[C@@H]4C3)cc(-c3ccccc3)nc2c1`, for which the Ki in test [3] was over 5000 nM; in test [4], 2200 nM; in test [2] it was 0.41 nM; in test [5] it was over 5000 nM. The same molecule gave an EC50 in test [1] of 9.1 nM.

In the case of `COc1ccc2c(O[C@H]3CC4C(=O)N(N)CCCCCCC=C[C@@H]5C[C@@]5(C(=O)O)NC(=O)[C@@H]4C3)cc(-c3ccccc3)nc2c1` (stereo partly specified), in test [1], the EC50 was over 10000 nM. Moreover, in test [2], the Ki is over 10000 nM.

As for `COc1ccc2c(O[C@@H]3C[C@H]4C(=O)N[C@]5(C(=O)O)C[C@H]5C=CCCCCN(N)C(=O)[C@@H]4C3)cc(-c3ccccc3)nc2c1`, the midpoint of the response in test [1], the EC50, lay at 7600 nM. Further, the Ki in test [2] was determined as 6 nM.

In test [1], `COc1ccc2c(O[C@@H]3C[C@H]4C(=O)N[C@]5(C(=O)NS(=O)(=O)C6CC6)C[C@H]5C=CCCCCN(N)C(=O)[C@@H]4C3)cc(-c3ccccc3)nc2c1` gave an EC50 of 33 nM. Moreover, in test [2], the Ki was found to be 0.19 nM.
